Assay results: ChEMBL document CHEMBL3627606, “Development of Novel, CNS Penetrant Positive Allosteric Modulators for the Metabotropic Glutamate Receptor Subtype 1 (mGlu1), Based on an N-(3-Chloro-4-(1,3-dioxoisoindolin-2-yl)phenyl)-3-methylfuran-2-carboxamide Scaffold, That Potentiate Wild Type and Mutant mGlu1 Receptors Found in …” (J Med Chem, 2015)

How the values were obtained:
[1] = target: T1, Metabotropic glutamate receptor 1 (Homo sapiens, UniProt Q13255); experiment: Positive allosteric modulation of human mGlu1 receptor in HEK293 cells assessed as potentiation of glutamate-induced calcium mobiliztion by Fluo-4AM dye based fluorescence analysis; assay type: functional, cell-based; details: read-out: EC50
Target sequence in this assay (Q13255 whole entry): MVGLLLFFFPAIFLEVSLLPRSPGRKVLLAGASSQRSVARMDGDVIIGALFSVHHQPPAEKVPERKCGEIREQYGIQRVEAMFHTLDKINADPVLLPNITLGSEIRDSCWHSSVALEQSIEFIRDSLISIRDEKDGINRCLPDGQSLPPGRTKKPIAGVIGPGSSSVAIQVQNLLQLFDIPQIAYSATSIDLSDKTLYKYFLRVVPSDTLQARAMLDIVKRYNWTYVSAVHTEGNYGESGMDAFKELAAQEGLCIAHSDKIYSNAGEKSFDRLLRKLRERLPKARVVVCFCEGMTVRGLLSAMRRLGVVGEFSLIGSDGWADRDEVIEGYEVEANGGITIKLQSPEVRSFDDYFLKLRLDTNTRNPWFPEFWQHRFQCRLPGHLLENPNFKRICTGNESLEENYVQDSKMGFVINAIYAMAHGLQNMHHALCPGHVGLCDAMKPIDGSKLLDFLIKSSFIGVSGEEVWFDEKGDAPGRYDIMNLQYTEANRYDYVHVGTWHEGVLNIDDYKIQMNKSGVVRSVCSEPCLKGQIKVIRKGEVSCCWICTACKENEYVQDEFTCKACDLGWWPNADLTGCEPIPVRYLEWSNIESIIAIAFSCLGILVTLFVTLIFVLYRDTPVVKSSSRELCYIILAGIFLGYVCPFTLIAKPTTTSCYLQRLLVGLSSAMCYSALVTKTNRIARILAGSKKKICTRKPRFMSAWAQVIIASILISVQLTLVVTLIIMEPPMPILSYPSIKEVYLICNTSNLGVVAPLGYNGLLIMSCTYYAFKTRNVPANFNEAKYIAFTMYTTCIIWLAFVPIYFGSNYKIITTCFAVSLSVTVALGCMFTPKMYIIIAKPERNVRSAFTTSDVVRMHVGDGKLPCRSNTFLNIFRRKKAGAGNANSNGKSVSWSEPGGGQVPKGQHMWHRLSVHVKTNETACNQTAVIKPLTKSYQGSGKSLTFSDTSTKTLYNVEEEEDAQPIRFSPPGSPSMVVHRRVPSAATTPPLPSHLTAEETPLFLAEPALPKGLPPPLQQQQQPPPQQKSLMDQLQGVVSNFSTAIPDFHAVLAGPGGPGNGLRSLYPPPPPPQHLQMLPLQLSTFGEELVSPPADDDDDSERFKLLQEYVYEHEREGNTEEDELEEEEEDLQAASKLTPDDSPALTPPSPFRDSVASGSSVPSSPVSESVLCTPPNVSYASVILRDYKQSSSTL

[2] = tested on: Plasma; experiment: Drug level in human plasma treated with N-(3-chloro-4-(5-chloro-1,3-dioxoisoindolin-2-yl)phenyl)-3-methylfuran-2-carboxamide at 10 uM after 4 hrs by mass spectrometry; assay type: ADME, cell-free
Procedure, shortened: (§1)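 Compound incubated at 10 μM in rat or human plasma at 37 °C. Samples taken at 0 and 4 h were analysed by mass spectrometry for parent and metabolites.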

[3] = tested on: Plasma; experiment: Drug level in rat plasma treated with N-(3-chloro-4-(5-chloro-1,3-dioxoisoindolin-2-yl)phenyl)-3-methylfuran-2-carboxamide at 10 uM after 4 hrs by mass spectrometry; assay type: ADME, cell-free; procedure, shortened: as §1
[4] = target: T1, Metabotropic glutamate receptor 1; experiment: Positive allosteric modulation of human mGlu1 receptor in HEK293 cells assessed as potentiation of glutamate-induced calcium mobiliztion by Fluo-4AM dye based fluorescence analysis relative to glutamate; assay type: functional, cell-based
Target sequence in this assay (Q13255 19-1194 limits assumed): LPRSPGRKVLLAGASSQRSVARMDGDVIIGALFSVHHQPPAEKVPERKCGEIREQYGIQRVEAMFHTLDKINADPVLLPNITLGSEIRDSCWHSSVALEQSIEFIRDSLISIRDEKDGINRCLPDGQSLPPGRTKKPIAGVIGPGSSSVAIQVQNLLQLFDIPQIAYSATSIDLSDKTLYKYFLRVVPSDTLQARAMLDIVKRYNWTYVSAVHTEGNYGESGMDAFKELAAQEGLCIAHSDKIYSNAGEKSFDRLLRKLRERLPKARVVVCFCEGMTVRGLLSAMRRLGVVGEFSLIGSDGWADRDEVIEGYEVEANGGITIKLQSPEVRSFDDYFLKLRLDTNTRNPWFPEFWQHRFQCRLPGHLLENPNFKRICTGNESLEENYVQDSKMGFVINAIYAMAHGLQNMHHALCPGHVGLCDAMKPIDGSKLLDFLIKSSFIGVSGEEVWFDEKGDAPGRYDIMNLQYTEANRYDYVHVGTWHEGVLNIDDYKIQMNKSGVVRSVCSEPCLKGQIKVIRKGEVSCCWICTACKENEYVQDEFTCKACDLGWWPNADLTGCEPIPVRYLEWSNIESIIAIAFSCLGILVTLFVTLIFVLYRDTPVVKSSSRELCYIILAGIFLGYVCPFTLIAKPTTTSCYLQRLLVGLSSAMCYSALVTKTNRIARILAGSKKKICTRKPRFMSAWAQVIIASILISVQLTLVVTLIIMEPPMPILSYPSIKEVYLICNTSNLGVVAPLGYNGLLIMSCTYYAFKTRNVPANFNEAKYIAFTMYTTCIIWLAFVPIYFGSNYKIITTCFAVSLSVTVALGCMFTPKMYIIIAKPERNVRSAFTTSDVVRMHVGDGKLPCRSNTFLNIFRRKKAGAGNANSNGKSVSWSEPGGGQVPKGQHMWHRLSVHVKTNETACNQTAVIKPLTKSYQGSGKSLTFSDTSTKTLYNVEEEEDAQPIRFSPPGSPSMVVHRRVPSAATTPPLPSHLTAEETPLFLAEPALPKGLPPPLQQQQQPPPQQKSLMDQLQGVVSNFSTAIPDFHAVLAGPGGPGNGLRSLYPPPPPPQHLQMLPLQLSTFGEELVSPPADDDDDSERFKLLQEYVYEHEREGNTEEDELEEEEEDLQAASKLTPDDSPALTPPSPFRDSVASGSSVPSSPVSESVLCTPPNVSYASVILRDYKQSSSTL

[5] = target: T2, Metabotropic glutamate receptor 4 (Homo sapiens, UniProt Q14833); experiment: Positive allosteric modulation of human mGlu4 receptor assessed as potentiation of glutamate-induced calcium mobiliztion by cell based assay; assay type: functional; details: read-out: EC50
[6] = species on record: Homo sapiens; experiment: Selectivity index, ratio of EC50 for human mGlu4 receptor to EC50 for human mGlu1 receptor
[7] = target: T2, Metabotropic glutamate receptor 4; experiment: Positive allosteric modulation of human mGlu4 receptor assessed as potentiation of glutamate-induced calcium mobiliztion by cell based assay relative to PHCCC

T2 sequence (Q14833 whole entry): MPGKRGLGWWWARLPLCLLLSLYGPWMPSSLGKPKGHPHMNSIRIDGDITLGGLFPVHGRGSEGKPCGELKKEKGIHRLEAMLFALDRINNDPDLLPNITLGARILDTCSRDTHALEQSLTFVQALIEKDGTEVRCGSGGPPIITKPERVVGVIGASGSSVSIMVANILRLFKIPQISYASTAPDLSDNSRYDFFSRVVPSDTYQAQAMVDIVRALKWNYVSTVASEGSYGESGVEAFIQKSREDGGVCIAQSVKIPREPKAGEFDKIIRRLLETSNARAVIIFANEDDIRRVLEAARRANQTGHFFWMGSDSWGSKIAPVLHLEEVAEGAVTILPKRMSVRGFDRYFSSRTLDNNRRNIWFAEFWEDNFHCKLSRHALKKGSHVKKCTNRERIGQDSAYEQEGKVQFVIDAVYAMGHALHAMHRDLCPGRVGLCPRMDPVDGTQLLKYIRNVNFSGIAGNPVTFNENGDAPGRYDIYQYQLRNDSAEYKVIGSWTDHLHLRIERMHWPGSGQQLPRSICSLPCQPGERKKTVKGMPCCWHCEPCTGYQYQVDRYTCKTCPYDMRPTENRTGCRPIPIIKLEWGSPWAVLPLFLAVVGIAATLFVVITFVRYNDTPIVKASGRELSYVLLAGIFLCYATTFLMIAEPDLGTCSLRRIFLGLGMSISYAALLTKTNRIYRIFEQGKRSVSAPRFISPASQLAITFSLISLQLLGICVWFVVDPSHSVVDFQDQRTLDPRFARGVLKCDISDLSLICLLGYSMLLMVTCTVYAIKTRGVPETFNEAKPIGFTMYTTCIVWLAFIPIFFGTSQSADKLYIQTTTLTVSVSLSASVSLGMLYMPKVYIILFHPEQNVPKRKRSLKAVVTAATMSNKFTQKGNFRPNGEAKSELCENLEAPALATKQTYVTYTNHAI

Row | SMILES | EC50 [1] [µM] | %max [4] [%] | other results
1 | O=C(Nc1ccc(N2C(=O)c3ccccc3C2=O)c(Cl)c1)c1cn[nH]c1 | > 10 |  | 
2 | O=C(Nc1ccc(N2C(=O)c3ccccc3C2=O)c(Cl)c1)c1ccc[nH]1 | > 10 |  | 
3 | Cc1ccoc1C(=O)Nc1ccc(NC(=O)c2cc(Cl)ccc2C(=O)O)c(Cl)c1 |  |  | Drug metabolism [2]: metabolite_detected; Drug metabolism [3]: metabolite_detected
4 | O=C(Nc1ccc(N2C(=O)c3ccccc3C2=O)c(Cl)c1)c1coc2ccccc12 | > 10 |  | 
5 | Cc1ccoc1C(=O)Nc1ccc(N2C(=O)c3cccc(Cl)c3C2=O)c(Cl)c1 | 0.033 | 91 | EC50 [5]: 1.14 µM; Ratio EC50 [6]: 34.5; %max [7]: 163%
6 | O=C(Nc1ccc(N2C(=O)c3ccccc3C2=O)c(Cl)c1)c1ccco1 | 0.55 | 76 | 
7 | O=C(Nc1ccc(N2C(=O)c3ccccc3C2=O)c(Cl)c1)c1ccc(C(F)(F)F)o1 | > 10 | 43 | 
8 | O=C(Nc1ccc(N2C(=O)c3ccccc3C2=O)c(Cl)c1)c1cncs1 | > 10 |  | 
9 | O=C(Nc1ccc(N2C(=O)c3ccccc3C2=O)c(Cl)c1)c1cnc[nH]1 | > 10 |  | 
10 | O=C(Nc1ccc(N2C(=O)c3ccccc3C2=O)c(Cl)c1)c1cc2ccccc2o1 | > 10 |  | 
11 | Cc1ccc2c(c1)C(=O)N(c1ccc(NC(=O)c3occc3C)cc1Cl)C2=O | 0.0544 | 86 | EC50 [5]: 0.323 µM; Ratio EC50 [6]: 5.9; %max [7]: 69%
12 | CCc1ccc(C(=O)Nc2ccc(N3C(=O)c4ccccc4C3=O)c(Cl)c2)o1 | > 10 | 30 | 
13 | O=C(Nc1ccc(N2C(=O)c3ccccc3C2=O)c(Cl)c1)c1ccc(Cl)o1 | > 10 | 55 | 
14 | O=C(Nc1ccc(N2C(=O)c3ccccc3C2=O)c(Cl)c1)c1cnco1 | > 10 |  | 
15 | CN(C)Cc1ccc(C(=O)Nc2ccc(N3C(=O)c4ccccc4C3=O)c(Cl)c2)o1 | > 10 |  | 
16 | CS(=O)(=O)c1ccc(C(=O)Nc2ccc(N3C(=O)c4ccccc4C3=O)c(Cl)c2)o1 | > 10 | 35 | 
17 | O=C(Nc1ccc(N2C(=O)c3ccccc3C2=O)c(Cl)c1)c1cocn1 | > 10 |  | 
18 | Cc1ccoc1C(=O)Nc1ccc(N)c(Cl)c1 |  |  | Drug metabolism [2]: metabolite_detected; Drug metabolism [3]: metabolite_detected
